# Measurements gathered from unrelated publications.
# Protocols differ between the studies behind these lines.
# Target: Phosphatidylinositol 4-phosphate 5-kinase type-1 gamma (PIP5K1C, Homo sapiens, UniProt O60331)
Structure (SMILES),test,conditions,remaining binding
N[C@@H]1CCN(c2nccc(-c3cnn4ncccc34)n2)C1,binding,1 µM,81%
c1cncc(-c2cccc(Nc3nccc(NC4CCCCC4)n3)c2)c1,"binding, competition with immobilised ligand",10 µM,0%
Cc1nc(C2CCN(C(=O)c3ccc(OC(F)(F)F)cc3N)CC2)c2ncc(N3CCN(C)CC3)cc2n1,"cell-free assay, competition with immobilised ligand",1 µM,94%
O=C(Nc1c[nH]nc1C(=O)NC1CCNCC1)c1cc(F)cc(F)c1,"binding, competition with immobilised ligand",1 µM,87%
CNC(=O)Nc1ccc2c(c1)CC[C@@]21OC(=O)N(CC(=O)N(Cc2ccc(F)cc2)[C@@H](C)C(F)(F)F)C1=O,"cell-free assay, competition with immobilised ligand",1 µM,100%
CCN1CCN(Cc2ccc(C(=O)Nc3ccc(C)c(Oc4ccc5c(c4)CC(=O)N5)c3)cc2C(F)(F)F)CC1,"binding, competition with immobilised ligand",1 µM,92%
COc1ccc2c(c1)O[C@H](c1ccc(OC)c(OC)c1)C[C@@H]2NC(=O)C1(c2ccc3c(c2)OC(F)(F)O3)CC1,"cell-free assay, competition with immobilised ligand",1 µM,100%
COc1cnc(Nc2cccc(S(N)(=O)=O)c2)nc1N1CCN(c2ccccc2)CC1,"binding, competition with immobilised ligand",1 µM,100%
O=C(c1ccc(Nc2ncc(Cl)c(-c3cc4ccccc4s3)n2)cc1)N1CCC(N2CCCC2)CC1,"binding, competition with immobilised ligand",1 µM,53%
C[C@@]1(Cc2ccc(C#N)cc2)C(=O)N(c2cc(Cl)cc(Cl)c2)c2ncc(C(=O)NC3(c4nc(C5CCC5)no4)CC3)n21,"cell-free assay, competition with immobilised ligand",1 µM,100%
CN(CCCC(F)(F)F)c1nccc(-c2cnn3ncccc23)n1,binding,1 µM,77%
O=C(NCCCN1CCOCC1)c1ccc(Nc2nccc(-c3cc4ccccc4s3)n2)cc1,"binding, competition with immobilised ligand",1 µM,2.3%
CN(c1nccc(-c2cnn3ncccc23)n1)C1CC1,binding,1 µM,100%
COc1ncc2cc3ccccc3nc2c1C#N,"cell-free assay, competition with immobilised ligand",5 µM,89%
CN(C(=O)c1ccccc1)c1cc(N(C)c2ccc3c(c2)CCc2ccc(C(=O)NCCN4CCOCC4)cc2C3=O)ccc1F,"cell-free assay, competition with immobilised ligand",1 µM,80%
COc1ccnn2ncc(-c3ccnc(N(C)C)n3)c12,binding,1 µM,97%
COc1cccc(CNC(=O)c2nc3scc(COCc4ccc(C(=O)O)cc4)c3c(=O)[nH]2)c1,"cell-free assay, competition with immobilised ligand",1 µM,63.7%
C[C@H]1CCN(c2nccc(-c3cnn4ncccc34)n2)C1,binding,1 µM,95%
